Active and inactive are the calls of the source. No cut-off for these calls is given here.
What was measured:
661W-A11 [1] = assay: Neuroprotective activity against zaprinast induced mouse 661W-A11 cells assessed as increase in cell viability at 50 uM preincubated for 2 hrs followed by zaprinast addition at 200 uM and measured after 48 hrs by MTT assay; type: functional, cell-based; conditions: time 50.0 hrs
Summary of the method: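 661W-A11 cells seeded 6000/well; 24 h later pretreated 2 h with 50 µM compound, then 200 µM zaprinast 48 h with compound present. MTT 1 mg/mL for 90 min at 37 °C, formazan in isopropanol, OD 570 nm. Viability normalized to matched vehicle (H2O or DMSO) set at 100%. ≥3 biological replicates, mean ± SD.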

[2] = test system: Primary photoreceptor cell; assay: Neuroprotective activity in rd1 mouse Primary photoreceptor cells harboring loss of function mutation in Pde6b gene assessed as reduction in cell death at 50 uM administered at day 10 of differentiation and measured after 24 hrs by TUNEL assay; type: functional, cell-based
Summary of the method: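 Neurosphere-derived retinal stem cells from rd1 mouse eyes differentiated in vitro into photoreceptors. 50 µM compound or vehicle added on day 10; TUNEL on day 11 (24 h exposure), scored as TUNEL+/DAPI+ nuclei by fluorescence microscopy. ≥3 biological replicates, mean ± SD.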

661W-A11 [3] = assay: Neuroprotective activity against zaprinast induced mouse 661W-A11 cells assessed as reduction in cell death at 50 uM preincubated for 2 hrs followed by zaprinast addition at 200 uM and measured after 48 hrs by TUNEL assay; type: functional, cell-based; conditions: time 50.0 hrs
Summary of the method: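 661W-A11 cells seeded 20,000/well; 2 h pretreatment with 50 µM compound, then 200 µM zaprinast 48 h. Fixed in 2% paraformaldehyde, permeabilized in citrate/0.1% Triton X-100 on ice, TUNEL (TMR red) 30 min at 37 °C, DAPI counterstain, fluorescence microscopy. Death = TUNEL+ cells/DAPI+ cells. ≥3 biological replicates, mean ± SD.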

[4] = Cytotoxicity against mouse 661W-A11 cells assessed as reduction in cell viability at 1 to 1000 uM incubated for 48 hrs by MTT assay; type: toxicity, cell-based; conditions: 661w-a11, 48 h, dose 1-1000 µM
Summary of the method: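 661W-A11 rod-like mouse photoreceptor line (1 mg/mL glucose DMEM, 10% FBS, 37 °C, 5% CO2), seeded 6000 cells/well; next day exposed to scaling concentrations (1 μM to 1 mM) for 48 h in H2O or DMSO vehicle, matched vehicle controls. MTT 1 mg/mL, 90 min at 37 °C; formazan dissolved in isopropanol, OD 570 nm; untreated cells set as 100% viability; at least three biological replicates.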

[5] = Neuroprotective activity against zaprinast induced mouse 661W-A11 cells assessed as increase in cell viability at 1 to 1000 uM preincubated for 2 hrs followed by zaprinast addition at 200 uM and measured after 48 hrs by MTT assay relative to control; type: functional; conditions: dose 1-1000 µM, time 50 hrs
Summary of the method: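 661W-A11 rod-like cells (DMEM 1 mg/mL glucose, 10% FBS, 37 °C, 5% CO2) seeded 6000/well; next day pretreated 2 h with 1 µM–1 mM compound, then 200 µM zaprinast 48 h with compound present. MTT 1 mg/mL, 90 min at 37 °C, formazan in isopropanol, OD 570 nm. EC50 from dose–response curve; ≥3 biological replicates, mean ± SEM.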

SMILES	Activity (661W-A11 [1])	Activity [2]	Activity (661W-A11 [3])	Activity [4]	Activity [5]
CCN(CC)CC.O=c1c2nc(Br)n([C@@H]3O[C@@H]4COP(=S)(S)O[C@H]4[C@H]3O)c2nc2[nH]c(-c3ccccc3)cn12 (some centres undefined)	Active	Active	Active	Non-Toxic	–
CCN(CC)CC.O=c1c2nc(Br)n([C@@H]3O[C@@H]4CO[P@](O)(=S)O[C@H]4[C@H]3O)c2nc2[nH]c(-c3ccccc3)cn12	Active	Active	Active	–	<=70%
O=c1c2nc(Br)n([C@@H]3O[C@@H]4COP(=O)(O)O[C@H]4[C@H]3O)c2nc2[nH]c(-c3ccccc3)cn12	inactive	–	inactive	–	–
O=c1c2nc(Br)n([C@@H]3O[C@@H]4CO[P@@]([O-])(=S)O[C@H]4[C@H]3O)c2nc2[nH]c(-c3ccccc3)cn12.[Na+]	Active	Active	Active	–	<=70%

Reference: ChEMBL document CHEMBL5506026, “New Improved cGMP Analogues to Target Rod Photoreceptor Degeneration” (J Med Chem, 2024)
